According to PMC9048702 (RSC Advances, 2020):
Where “and” joins values, the source holds several entries; their conditions need not be identical. Equal values may be shown once. Read-outs that look alike come from different tables or passages of the source. Marks after values point to notes of the source that are not given here.

Columns and labels:
[1] = system: HepG2 cells; assay: MTT anti-proliferative assay, HepG2; type: cell-based, human; conditions: HepG2, 48 h, read-out: IC50 HepG2
How it was run: (§1)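 HepG2 (passage 11), MCF7 (passage 13) and normal WI-38 fibroblasts were seeded at […]. Cells were exposed to test compound at 0.5, 1, 10, 20, 50 and 100 μM for 48 h, then incubated with MTT for 4 h. Formazan was dissolved in DMSO and read at 570 nm. Untreated and doxorubicin-treated cells were included. IC50 came from dose–response curves, mean ± SEM of two independent experiments.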

[2] = system: MCF7 cells; assay: MTT anti-proliferative assay, MCF7; type: cell-based, human; conditions: MCF7, 48 h, read-out: IC50 MCF7
How it was run: as §1

[3] = system: p53; assay: qRT-PCR expression of p53 in HepG2; type: cell-based, human; conditions: HepG2, 8 h incubation at IC50 concentration, mean ± SEM
[4] = system: cdk1; assay: qRT-PCR expression of cdk1 in HepG2; type: cell-based, human; conditions: for inhibition in cdk1 expression: HepG2, 8 h
[5] = system: caspase 3; assay: qRT-PCR expression of caspase 3 in HepG2; type: cell-based, human; conditions: HepG2, 8 h incubation at IC50 concentration, mean ± SEM
[6] = system: txnrd1; assay: qRT-PCR expression of txnrd1 in HepG2; type: cell-based, human; conditions: for down-regulation (inhibition) of txnrd1 expression: HepG2, 8 h; for Fold induction from untreated cells Txnrd1: HepG2, 8 h incubation at IC50 concentration, mean ± SEM
[7] = system: p38 mitogen-activated protein kinase (MAPK); assay: MAPK concentration in HepG2 cells, sandwich ELISA; type: cell-based, human; conditions: HepG2, IC50 concentration, 8 hours
[8] = system: topoisomerase II (Topo II); assay: Topo II concentration in HepG2 cells, sandwich ELISA; type: cell-based, human; conditions: HepG2, IC50 concentration, 8 hours
[9] = system: cleaved caspase 3; assay: Active cleaved caspase 3 activity in HepG2, colorimetric kit; type: cell-based, human; conditions: HepG2, IC50 concentration, 12 h
[10] = system: WI-38 cells; assay: MTT assay, normal fibroblasts WI-38; type: cell-based; conditions: read-out: IC50 WI-38, WI-38 normal fibroblasts, 48 h, mean ± SEM
[11] = system: HepG2, MCF7 and WI-38 cells; assay: MTT anti-proliferative assay, cell lines summarised together in text; type: cell-based; conditions: Homo sapiens
How it was run: as §1

[12] = read-out: IC50 against cancer cell lines

Compound | IC50 ([1]; Homo sapiens) [µM] | IC50 ([2]; Homo sapiens) [µM] | further results
O=c1[nH]nc(-c2nnc(S)o2)c2ccccc12 [Compound 1, 4-(5-mercapto-1,3,4-oxadiazol-2-yl)phthalazin-1(2H)-one] | 4.5 ± 1.1 | 4.9 ± 0.8 | Fold induction from untreated cells p53 [3]: 3.83 ± 0.11 ^a fold; inhibition in cdk1 expression [4]: ~78%; Fold induction from untreated cells Cdk1 ([4]; HepG2, 8 h incubation at IC50 concentration, mean ± SEM): 0.22 ± 0.03 ^a fold; Fold induction from untreated cells Caspase 3 [5]: 3.10 ± 0.21 ^a fold; down-regulation (inhibition) of txnrd1 expression [6]: 33%; Fold induction from untreated cells Txnrd1 [6]: 0.67 ± 0.03 fold; reduction in MAPK concentration compared to untreated cells [7]: 84%; decrease in Topo II concentration [8]: 84%; elevation in activity of active cleaved caspase 3 compared to untreated cells [9]: ~7 fold
CCSc1nnc(-c2n[nH]c(=O)c3ccccc23)o1 [Compound 2a, 4-(5-(Ethylthio)-1,3,4-oxadiazol-2-yl)phthalazin-1(2H)-one] | 61.3 ± 4.2 | 55.8 ± 4 | 
O=c1[nH]nc(-c2nnc(SCc3ccccc3)o2)c2ccccc12 [Compound 2b, 4-(5-(Benzylthio)-1,3,4-oxadiazol-2-yl)phthalazin-1(2H)-one] | 58.9 ± 4 | 68.2 ± 4.4 | 
O=C(CSc1nnc(-c2n[nH]c(=O)c3ccccc23)o1)c1ccccc1 [Compound 2c, 4-(5-((2-Oxo-2-phenylethyl)thio)-1,3,4-oxadiazol-2-yl)phthalazin-1(2H)-one] | 66.1 ± 4.5 | 57.3 ± 4.2 | 
O=C(CSc1nnc(-c2n[nH]c(=O)c3ccccc23)o1)c1cccc([N+](=O)[O-])c1 [Compound 2d, 4-(5-((2-(3-Nitrophenyl)-2-oxoethyl)thio)-1,3,4-oxadiazol-2-yl)phthalazin-1(2H)-one] | > 100 | > 100 | 
CC(=O)c1ccc(NC(=O)CSc2nnc(-c3n[nH]c(=O)c4ccccc34)o2)cc1 [Compound 4a, N-(4-Acetylphenyl)-2-((5-(4-oxo-3,4-dihydrophthalazin-1-yl)-1,3,4-oxadiazol-2-yl)thio)acetamide] | 72.6 ± 4.8 | 76.2 ± 4.7 | 
NS(=O)(=O)c1ccc(NC(=O)CSc2nnc(-c3n[nH]c(=O)c4ccccc34)o2)cc1 [Compound 4b, 2-((5-(4-Oxo-3,4-dihydrophthalazin-1-yl)-1,3,4-oxadiazol-2-yl)thio)-N-(4-sulfamoylphenyl)acetamide] | 83.9 ± 5.2 | > 100 | 
Cc1ccc(NC(=O)CSc2nnc(-c3n[nH]c(=O)c4ccccc34)o2)cc1 [Compound 4c, 2-((5-(4-Oxo-3,4-dihydrophthalazin-1-yl)-1,3,4-oxadiazol-2-yl)thio)-N-(p-tolyl)acetamide] | 28.1 ± 2.9 | 36.3 ± 3.2 | 
O=C(CSc1nnc(-c2n[nH]c(=O)c3ccccc23)o1)Nc1ccc(Cl)cc1 [Compound 4d, N-(4-Chlorophenyl)-2-((5-(4-oxo-3,4-dihydrophthalazin-1-yl)-1,3,4-oxadiazol-2-yl)thio)acetamide] | 53.9 ± 3.8 | 49.5 ± 3.9 | 
COc1cccc2c1C(=O)c1c(O)c3c(c(O)c1C2=O)C[C@@](O)(C(=O)CO)C[C@@H]3O[C@H]1C[C@H](N)[C@H](O)[C@H](C)O1 [DOX, Doxorubicin, reference compound] | 4.5 ± 0.3 | 4.2 ± 0.2 | inhibition in cdk1 expression [4]: ~75%; down-regulation (inhibition) of txnrd1 expression [6]: 56%; reduction in MAPK concentration compared to untreated cells [7]: 85%; decrease in Topo II concentration [8]: 87%; IC50 ([11]; read-out: IC50 against all cells investigated): 4 to 7 µM
S-(5-(4-Oxo-3,4-dihydrophthalazin-1-yl)-1,3,4-oxadiazol-2-yl)2-(2-isonicotinoylhydrazinyl)ethanethioate [Compound 3] |  |  | IC50 ([1]; MTT, mean ± SEM): 38.4 ± 3.5 µM; IC50 ([2]; MTT, mean ± SEM): 40 ± 3.6 µM; IC50 [10]: 44.6 ± 4.2 µM

Continued, in another order:

IC50 ([1]; Homo sapiens) [µM] | IC50 ([2]; Homo sapiens) [µM] | Compound | further results
23.5 ± 2.8 | 26.2 ± 2.5 | Cc1ccc(NCSc2nnc(-c3nn(CNc4ccc(C)cc4)c(=O)c4ccccc34)o2)cc1 [Compound 7a, 2-((p-Tolylamino)methyl)-4-(5-(((p-tolylamino)methyl)thio)-1,3,4-oxadiazol-2-yl)phthalazin-1(2H)-one] | 
33.3 ± 3.4 | 31.3 ± 2.8 | O=c1c2ccccc2c(-c2nnc(SCNc3ccc(Cl)cc3)o2)nn1CNc1ccc(Cl)cc1 [Compound 7b, 2-(((4-Chlorophenyl)amino)methyl)-4-(5-((((4-chlorophenyl)amino)methyl)thio)-1,3,4-oxadiazol-2-yl)phthalazin-1(2H)-one] | 
17.2 ± 1.9 | 15.4 ± 1.2 | O=c1c2ccccc2c(-c2nnc(SCNc3ccccc3Cl)o2)nn1CNc1ccccc1Cl [Compound 7c, 2-(((2-Chlorophenyl)amino)methyl)-4-(5-((((2-chlorophenyl)amino)methyl)thio)-1,3,4-oxadiazol-2-yl)phthalazin-1(2H)-one] | IC50 [10]: 23.2 ± 1.2 µM
6.3 ± 0.7 | 5.5 ± 0.4 | COc1ccc(NCSc2nnc(-c3nn(CNc4ccc(OC)cc4)c(=O)c4ccccc34)o2)cc1 [Compound 7d, 2-(((4-Methoxyphenyl)amino)methyl)-4-(5-((((4-methoxyphenyl)amino)methyl)thio)-1,3,4-oxadiazol-2-yl)phthalazin-1(2H)-one] | Fold induction from untreated cells p53 [3]: 2 fold and 2.16 ± 0.12 ^a fold; Fold induction from untreated cells Caspase 3 [5]: 2 fold and 1.96 ± 0.09 ^a fold; Fold induction from untreated cells Txnrd1 [6]: 1.02 ± 0.16 fold; decrease in Topo II concentration [8]: 31%; IC50 [11, 12]: 5.5 to 15 µM
7 ± 1.5 | 8.4 ± 0.9 | O=c1c2ccccc2c(-c2nnc(SCNc3ccc([N+](=O)[O-])cc3)o2)nn1CNc1ccc([N+](=O)[O-])cc1 [Compound 7e, 2-(((4-Nitrophenyl)amino)methyl)-4-(5-((((4-nitrophenyl)amino)methyl)thio)-1,3,4-oxadiazol-2-yl)phthalazin-1(2H)-one] | IC50 [10]: 21.6 ± 1.8 µM; Fold induction from untreated cells p53 [3]: 2 fold and 2.02 ± 0.08 ^a fold; Fold induction from untreated cells Caspase 3 [5]: 2 fold and 2.22 ± 0.14 ^a fold; Fold induction from untreated cells Txnrd1 [6]: 1.11 ± 0.10 fold; IC50 [11, 12]: 5.5 to 15 µM
21.8 ± 2.3 | 20.8 ± 1.9 | O=c1c2ccccc2c(-c2nnc(SCNc3cccnc3)o2)nn1CNc1cccnc1 [Compound 7f, 2-((Pyridin-3-ylamino)methyl)-4-(5-(((pyridin-3-ylamino)methyl)thio)-1,3,4-oxadiazol-2-yl)phthalazin-1(2H)-one] | 
42.9 ± 3.7 | 45.5 ± 3.8 | O=c1[nH]nc(-c2nnc(SCNC3CCCCC3)o2)c2ccccc12 [Compound 7g, 4-(5-(((Cyclohexylamino)methyl)thio)-1,3,4-oxadiazol-2-yl)phthalazin-1(2H)-one] | 
